Measurements from ChEMBL document CHEMBL2346606, “Inhibitors of the TAM subfamily of tyrosine kinases: synthesis and biological evaluation” (Eur J Med Chem, 2013).

How the values were obtained:
[1] = target: T1, Tyrosine-protein kinase receptor TYRO3 (Homo sapiens, UniProt Q06418); assay: Binding affinity to TYRO3 (unknown origin) after 1 hr
T1 sequence (Q06418 whole entry): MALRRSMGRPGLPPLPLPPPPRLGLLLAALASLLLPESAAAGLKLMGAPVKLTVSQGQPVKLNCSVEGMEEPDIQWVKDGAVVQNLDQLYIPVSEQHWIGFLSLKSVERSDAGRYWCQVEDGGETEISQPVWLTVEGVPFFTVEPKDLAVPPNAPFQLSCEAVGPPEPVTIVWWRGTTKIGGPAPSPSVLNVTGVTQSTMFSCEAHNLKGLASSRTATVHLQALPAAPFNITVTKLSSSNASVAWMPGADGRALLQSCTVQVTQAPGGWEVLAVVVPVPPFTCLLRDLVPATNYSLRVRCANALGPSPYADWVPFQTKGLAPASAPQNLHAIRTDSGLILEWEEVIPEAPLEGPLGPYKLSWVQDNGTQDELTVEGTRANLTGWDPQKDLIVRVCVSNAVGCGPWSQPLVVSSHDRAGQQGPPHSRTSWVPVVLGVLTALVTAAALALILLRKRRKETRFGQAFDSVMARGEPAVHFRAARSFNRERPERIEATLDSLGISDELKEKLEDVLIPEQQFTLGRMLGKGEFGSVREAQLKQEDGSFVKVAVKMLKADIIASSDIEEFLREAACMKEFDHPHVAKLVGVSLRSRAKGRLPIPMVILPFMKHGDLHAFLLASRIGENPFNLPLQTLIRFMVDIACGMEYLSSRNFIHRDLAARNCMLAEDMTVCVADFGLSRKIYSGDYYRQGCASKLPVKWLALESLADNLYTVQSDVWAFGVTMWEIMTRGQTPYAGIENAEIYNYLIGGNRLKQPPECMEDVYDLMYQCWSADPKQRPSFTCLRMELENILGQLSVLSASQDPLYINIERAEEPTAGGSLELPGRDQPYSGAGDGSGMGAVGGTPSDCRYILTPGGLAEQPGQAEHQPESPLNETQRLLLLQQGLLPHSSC

[2] = target: T2, Tyrosine-protein kinase ABL1 (Homo sapiens, UniProt P00519); assay: Binding affinity to phosphorylated ABL1 (unknown origin) after 1 hr
[3] = Growth inhibition of African green monkey Vero cells at 10 uM after 72 hrs by […] assay relative to control; assay type: cell-based; details: chlorocebus sabaeus, read-out: GI
How it was run: (§1)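 KB and Vero cells were grown in D-MEM with 10% FCS and antibiotics under 5% CO2, plated, then dosed 24 h later at 10^-5 M from DMSO (controls 1% DMSO). After 72 h, MTS was added for 3 h at 37 °C and A490 read. Inhibition = (1 − OD treated/OD control) × 100, in triplicate.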

[4] = target: T2, Tyrosine-protein kinase ABL1; assay: Binding affinity to non phosphorylated ABL1 (unknown origin) after 1 hr
[5] = target: Hepatocyte growth factor receptor (Homo sapiens, UniProt P08581); assay: Binding affinity to MET (unknown origin) after 1 hr
HT-29 = assay: Growth inhibition of human HT-29 cells at 10 uM after 72 hrs by […] assay relative to control; assay type: functional; details: HT-29, 72 h, read-out: GI
How it was run: (§2)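 HT29, MCF7 and PC-3 cells were grown in RPMI, plated, and treated 24 h later with compound in DMSO at 10^-5 M (DMSO controls, 1% final). After 72 h exposure, MTS reagent was added for 3 h at 37 °C and absorbance read at 490 nm. Proliferation inhibition = [1 − OD treated/OD control] × 100, triplicate experiments.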

KB = assay: Growth inhibition of human KB cells at 10 uM after 72 hrs by […] relative to control; assay type: functional; details: read-out: GI; how it was run: as §1
PC-3 = assay: Growth inhibition of human PC3 cells at 10 uM after 72 hrs by […] assay relative to control; assay type: functional; details: PC-3, 72 h, read-out: GI; how it was run: as §2
MCF7 = assay: Growth inhibition of human MCF7 cells at 10 uM after 72 hrs by […] assay relative to control; assay type: functional; details: MCF7, 72 h, read-out: GI; how it was run: as §2
[6] = target: T3, Tyrosine-protein kinase receptor UFO (Homo sapiens, UniProt P30530); assay: Binding affinity to AXL (unknown origin) after 1 hr
T3 sequence (P30530 whole entry): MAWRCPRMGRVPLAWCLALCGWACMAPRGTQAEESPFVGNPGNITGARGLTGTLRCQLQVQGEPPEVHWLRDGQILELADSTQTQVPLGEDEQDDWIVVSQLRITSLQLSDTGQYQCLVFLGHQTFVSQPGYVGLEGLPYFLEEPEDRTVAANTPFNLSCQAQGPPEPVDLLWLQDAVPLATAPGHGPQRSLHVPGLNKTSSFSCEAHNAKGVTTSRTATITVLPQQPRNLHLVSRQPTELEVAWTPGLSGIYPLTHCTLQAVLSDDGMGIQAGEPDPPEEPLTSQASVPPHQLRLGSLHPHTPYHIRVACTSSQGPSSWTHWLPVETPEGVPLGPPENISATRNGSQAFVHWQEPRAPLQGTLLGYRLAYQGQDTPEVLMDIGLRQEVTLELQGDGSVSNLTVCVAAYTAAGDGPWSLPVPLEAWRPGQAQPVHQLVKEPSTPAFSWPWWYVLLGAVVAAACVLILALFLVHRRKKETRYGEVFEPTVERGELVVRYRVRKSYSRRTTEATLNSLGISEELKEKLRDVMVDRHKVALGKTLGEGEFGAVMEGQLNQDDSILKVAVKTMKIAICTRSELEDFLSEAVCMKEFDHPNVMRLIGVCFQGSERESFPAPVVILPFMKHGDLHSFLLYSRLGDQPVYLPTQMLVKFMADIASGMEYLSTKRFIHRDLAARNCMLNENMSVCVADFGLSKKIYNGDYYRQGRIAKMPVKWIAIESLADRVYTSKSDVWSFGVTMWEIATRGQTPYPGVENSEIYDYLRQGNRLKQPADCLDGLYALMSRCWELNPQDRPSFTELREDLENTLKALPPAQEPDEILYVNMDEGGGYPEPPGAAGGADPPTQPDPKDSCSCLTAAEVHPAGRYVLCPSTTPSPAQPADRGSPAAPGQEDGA

[7] = target: T4, Tyrosine-protein kinase Mer (Homo sapiens, UniProt Q12866); assay: Binding affinity to MER (unknown origin) after 1 hr
T4 sequence (Q12866 whole entry): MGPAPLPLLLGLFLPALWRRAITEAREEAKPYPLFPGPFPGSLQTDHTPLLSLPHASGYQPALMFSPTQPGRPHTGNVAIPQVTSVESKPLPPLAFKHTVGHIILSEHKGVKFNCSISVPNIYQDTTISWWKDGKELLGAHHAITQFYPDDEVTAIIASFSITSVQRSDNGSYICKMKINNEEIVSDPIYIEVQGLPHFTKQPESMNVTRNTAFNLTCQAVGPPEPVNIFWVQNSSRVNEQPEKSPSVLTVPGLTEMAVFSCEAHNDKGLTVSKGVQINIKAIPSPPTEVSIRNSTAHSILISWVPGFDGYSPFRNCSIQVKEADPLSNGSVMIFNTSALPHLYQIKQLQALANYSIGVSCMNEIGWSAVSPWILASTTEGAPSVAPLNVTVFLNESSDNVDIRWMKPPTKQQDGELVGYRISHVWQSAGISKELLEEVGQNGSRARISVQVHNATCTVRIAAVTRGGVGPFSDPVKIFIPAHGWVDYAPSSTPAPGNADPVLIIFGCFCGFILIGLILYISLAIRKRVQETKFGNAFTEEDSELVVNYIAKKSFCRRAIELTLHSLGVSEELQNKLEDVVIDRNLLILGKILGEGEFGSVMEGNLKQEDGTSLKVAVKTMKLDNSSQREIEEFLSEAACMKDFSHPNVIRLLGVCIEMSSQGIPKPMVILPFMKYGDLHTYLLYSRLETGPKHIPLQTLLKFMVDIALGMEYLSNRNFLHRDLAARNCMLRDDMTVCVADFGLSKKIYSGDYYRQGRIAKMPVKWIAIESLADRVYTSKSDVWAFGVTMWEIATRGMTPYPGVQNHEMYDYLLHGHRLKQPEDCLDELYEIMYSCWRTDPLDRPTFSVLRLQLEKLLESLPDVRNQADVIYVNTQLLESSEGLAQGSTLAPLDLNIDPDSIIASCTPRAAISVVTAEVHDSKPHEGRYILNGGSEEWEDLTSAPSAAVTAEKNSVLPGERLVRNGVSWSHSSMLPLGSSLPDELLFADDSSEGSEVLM

[8] = target: T5, Tyrosine-protein kinase receptor TYRO3 (Homo sapiens) (UniProt Q06418); assay: Inhibition of TYRO3 (unknown origin) at 200 nM relative to control
T5 sequence (whole entry): T1 sequence (Q06418 whole entry)

[9] = target: T6, Tyrosine-protein kinase Mer (Homo sapiens) (UniProt Q12866); assay: Inhibition of MER (unknown origin) at 200 nM relative to control
T6 sequence (whole entry): T4 sequence (Q12866 whole entry)

Sequence of Hepatocyte growth factor receptor (P08581 whole entry): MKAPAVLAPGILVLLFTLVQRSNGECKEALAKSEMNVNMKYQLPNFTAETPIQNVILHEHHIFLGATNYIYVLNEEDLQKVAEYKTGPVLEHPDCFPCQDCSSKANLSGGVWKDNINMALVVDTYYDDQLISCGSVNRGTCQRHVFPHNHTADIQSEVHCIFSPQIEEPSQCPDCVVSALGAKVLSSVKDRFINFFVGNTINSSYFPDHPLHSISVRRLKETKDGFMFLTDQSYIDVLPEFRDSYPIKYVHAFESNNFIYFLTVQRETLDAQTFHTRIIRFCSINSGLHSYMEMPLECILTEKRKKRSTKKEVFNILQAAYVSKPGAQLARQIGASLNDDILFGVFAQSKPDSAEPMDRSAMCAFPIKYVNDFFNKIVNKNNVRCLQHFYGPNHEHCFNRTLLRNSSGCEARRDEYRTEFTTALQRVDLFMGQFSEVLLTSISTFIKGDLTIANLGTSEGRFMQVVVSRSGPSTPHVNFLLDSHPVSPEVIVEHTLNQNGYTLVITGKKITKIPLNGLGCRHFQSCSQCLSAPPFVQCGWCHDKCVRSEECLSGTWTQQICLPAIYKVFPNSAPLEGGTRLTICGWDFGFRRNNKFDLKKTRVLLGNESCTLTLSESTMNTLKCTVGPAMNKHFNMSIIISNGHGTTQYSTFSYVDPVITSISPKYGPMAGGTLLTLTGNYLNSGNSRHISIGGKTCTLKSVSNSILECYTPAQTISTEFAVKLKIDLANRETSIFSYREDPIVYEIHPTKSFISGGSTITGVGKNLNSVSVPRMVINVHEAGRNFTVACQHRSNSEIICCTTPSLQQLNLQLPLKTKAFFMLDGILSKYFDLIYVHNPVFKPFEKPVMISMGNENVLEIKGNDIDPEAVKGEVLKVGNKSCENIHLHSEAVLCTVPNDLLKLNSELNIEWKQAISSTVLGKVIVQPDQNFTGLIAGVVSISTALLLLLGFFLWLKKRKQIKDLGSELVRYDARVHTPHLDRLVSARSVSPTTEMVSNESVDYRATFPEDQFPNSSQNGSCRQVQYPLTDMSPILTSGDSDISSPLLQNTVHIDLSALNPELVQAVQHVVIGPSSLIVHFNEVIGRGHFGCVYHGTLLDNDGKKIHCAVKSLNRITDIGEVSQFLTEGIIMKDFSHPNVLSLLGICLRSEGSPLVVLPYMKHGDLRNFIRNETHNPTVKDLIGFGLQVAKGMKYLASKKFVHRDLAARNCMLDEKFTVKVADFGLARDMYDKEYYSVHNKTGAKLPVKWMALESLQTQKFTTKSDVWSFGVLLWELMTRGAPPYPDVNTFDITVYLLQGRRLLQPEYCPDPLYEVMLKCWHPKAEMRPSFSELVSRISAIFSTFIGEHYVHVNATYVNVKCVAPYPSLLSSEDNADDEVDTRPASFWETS
T2 sequence (P00519 whole entry): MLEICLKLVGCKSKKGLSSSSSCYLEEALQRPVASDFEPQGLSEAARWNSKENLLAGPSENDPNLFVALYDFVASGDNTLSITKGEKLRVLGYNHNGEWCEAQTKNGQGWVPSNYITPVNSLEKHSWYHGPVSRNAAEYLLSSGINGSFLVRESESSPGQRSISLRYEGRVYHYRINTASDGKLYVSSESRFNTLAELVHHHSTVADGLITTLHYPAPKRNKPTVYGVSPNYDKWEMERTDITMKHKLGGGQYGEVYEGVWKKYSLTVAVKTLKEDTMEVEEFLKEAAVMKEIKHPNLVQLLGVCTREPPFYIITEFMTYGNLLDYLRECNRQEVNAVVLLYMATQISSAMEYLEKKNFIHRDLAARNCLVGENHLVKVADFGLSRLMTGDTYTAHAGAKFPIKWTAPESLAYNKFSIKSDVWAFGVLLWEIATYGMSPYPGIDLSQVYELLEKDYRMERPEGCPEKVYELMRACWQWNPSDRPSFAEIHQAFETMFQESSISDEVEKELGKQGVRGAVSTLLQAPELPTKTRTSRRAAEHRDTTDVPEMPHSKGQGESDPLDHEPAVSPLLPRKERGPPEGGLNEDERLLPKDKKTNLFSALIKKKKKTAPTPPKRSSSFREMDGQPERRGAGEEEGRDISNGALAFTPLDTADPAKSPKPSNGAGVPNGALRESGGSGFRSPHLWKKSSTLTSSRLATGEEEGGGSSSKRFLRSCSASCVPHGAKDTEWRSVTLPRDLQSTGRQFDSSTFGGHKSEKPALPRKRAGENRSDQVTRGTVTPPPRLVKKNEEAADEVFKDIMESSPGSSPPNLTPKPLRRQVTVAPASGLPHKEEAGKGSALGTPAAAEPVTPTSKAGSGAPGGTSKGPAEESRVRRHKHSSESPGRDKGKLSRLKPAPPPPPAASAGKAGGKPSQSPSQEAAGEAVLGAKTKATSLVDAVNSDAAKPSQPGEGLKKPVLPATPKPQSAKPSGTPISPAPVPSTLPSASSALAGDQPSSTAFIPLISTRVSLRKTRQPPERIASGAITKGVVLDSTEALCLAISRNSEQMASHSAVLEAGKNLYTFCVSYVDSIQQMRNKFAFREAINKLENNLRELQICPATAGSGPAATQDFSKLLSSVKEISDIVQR

Row | SMILES | Kd [1] | Kd [2] | inhibition at 72 h, 10 µM [3] | Kd [4] | Kd [5] | inhibition of growth at 10 µM (HT-29) | inhibition of growth at 10 µM (KB) | inhibition of growth at 10 µM (PC-3) | inhibition of growth at 10 µM (MCF7) | Kd [6] | Kd [7] | inhibition [8] | inhibition [9]
1 | O=C(Nc1ccc(Oc2ncnc3[nH]cnc23)c(F)c1)c1cccn(-c2cccc(F)c2)c1=O | 0.9 µM | 3.3 µM | < 10% | 0.32 µM | 0.44 µM | < 10% | < 10% | < 10% | < 10% | – | – | – | –
2 | O=C(Nc1ccc(Oc2ncnc3nc[nH]c23)c(F)c1)c1cccn(-c2ccc(C(F)(F)F)cc2)c1=O | 2.9 µM | – | < 10% | – | 0.15 µM | < 10% | < 10% | < 10% | < 10% | – | – | – | –
3 | O=C(Nc1ccc(Oc2ncnc3nc[nH]c23)c(F)c1)c1cccn(-c2ccc(F)cc2)c1=O | 0.2 µM | 40 µM | < 10% | 6.6 µM | 0.065 µM | < 10% | < 10% | < 10% | < 10% | 0.039 µM | 0.042 µM | – | –
4 | Cc1cc(C(=O)Nc2cccc(-c3nc4c(Nc5cccc(C(F)(F)F)c5)ncnc4[nH]3)c2)ccc1Br | – | – | < 10% | – | – | < 10% | < 10% | < 10% | < 10% | – | – | – | –
5 | O=C(Nc1ccc(Nc2ncnc3[nH]cnc23)c(F)c1)c1ccccc1F | – | – | < 10% | – | – | < 10% | < 10% | < 10% | < 10% | – | – | – | –
6 | CC(C)[S+]([O-])c1ccccc1Nc1nc(Nc2ccc(CN3CCN(C)CC3)cc2)ncc1Cl (centres undefined) | – | – | – | – | – | – | – | – | – | – | – | > 50% | > 90%
7 | Cc1cc(C(=O)Nc2cccc(-c3nc4c(Nc5ccc(F)cc5)ncnc4[nH]3)c2)ccc1Br | – | – | < 10% | – | – | < 10% | < 10% | < 10% | < 10% | – | – | – | –
8 | Cc1cc(C(=O)Nc2cccc(-c3nc4c(Nc5cccc(F)c5)ncnc4[nH]3)c2)ccc1Br | – | – | < 10% | – | – | < 10% | < 10% | < 10% | < 10% | – | – | – | –
